In assay [1] the target is T1, D(1A) dopamine receptor (Homo sapiens, UniProt P21728). Kind of assay: Antagonist activity at human dopamine D1 receptor expressed in HEK293 cells assessed as inhibition of SKF-38393-induced calcium influx. The assay is classed as functional, cell-based. In outline: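 HEK293 cells stably expressing the human D1 receptor were loaded with a fluorescent dye. Cells were preincubated with rising concentrations of test ligand, then SKF 38393 agonist was injected. Ca2+-induced fluorescence was read on a microplate reader.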
T1 sequence (P21728 whole entry): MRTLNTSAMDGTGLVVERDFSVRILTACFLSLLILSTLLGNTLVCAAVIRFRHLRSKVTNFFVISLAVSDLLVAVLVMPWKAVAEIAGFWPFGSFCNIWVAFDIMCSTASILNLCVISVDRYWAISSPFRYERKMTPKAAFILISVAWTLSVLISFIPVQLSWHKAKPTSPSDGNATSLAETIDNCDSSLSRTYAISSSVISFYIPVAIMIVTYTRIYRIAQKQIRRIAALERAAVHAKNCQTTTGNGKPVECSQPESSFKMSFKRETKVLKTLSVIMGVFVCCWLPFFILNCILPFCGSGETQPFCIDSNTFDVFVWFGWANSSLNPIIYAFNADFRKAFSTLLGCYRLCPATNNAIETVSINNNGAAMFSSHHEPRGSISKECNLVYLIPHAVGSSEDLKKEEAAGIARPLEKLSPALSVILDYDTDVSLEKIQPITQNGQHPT

The target of assay [2] is T2, D(2) dopamine receptor (Homo sapiens, UniProt P14416). Description: Antagonist activity at human dopamine D2L receptor expressed in HEK293 cells assessed as inhibition of quinpirole-induced calcium influx.
T2 sequence (P14416 whole entry): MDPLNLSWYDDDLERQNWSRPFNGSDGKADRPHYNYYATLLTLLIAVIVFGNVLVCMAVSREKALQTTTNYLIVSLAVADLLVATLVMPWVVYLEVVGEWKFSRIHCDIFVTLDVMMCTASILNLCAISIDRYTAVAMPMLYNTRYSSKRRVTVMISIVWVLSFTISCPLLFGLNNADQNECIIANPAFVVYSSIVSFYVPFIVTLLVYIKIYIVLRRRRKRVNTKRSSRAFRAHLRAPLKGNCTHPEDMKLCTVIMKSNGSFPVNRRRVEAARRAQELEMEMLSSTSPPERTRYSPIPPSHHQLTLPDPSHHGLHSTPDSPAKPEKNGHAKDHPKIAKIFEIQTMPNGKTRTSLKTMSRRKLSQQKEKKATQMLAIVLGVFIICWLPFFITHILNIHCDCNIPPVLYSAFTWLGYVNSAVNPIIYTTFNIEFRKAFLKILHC
Assay [3] addresses T2, D(2) dopamine receptor. Kind of assay: Displacement of [3H]spiperone from human recombinant dopamine D2L receptor expressed in HEK293 cells by microplate scintillation counting. The format is cell-based. In outline: (§1)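 Human D2L or D3 receptor stably expressed in HEK cells, or D4.4 in CHO cells. Competition binding against [3H]spiperone as the D2-like radioligand. Ki values in nM are means of two or three experiments, each run in triplicate, ± SEM.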
Background: In a radioligand displacement assay an active substance lowers the binding of a labelled ligand.

Assay [4] concerns the target D(3) dopamine receptor (Homo sapiens, UniProt P35462). Kind of assay: Displacement of [3H]radioligand from human recombinant dopamine D3 receptor expressed in HEK293 cells by microplate scintillation counting. The format is cell-based. The gist of the method: as §1
Assay [5] has as its target T1, D(1A) dopamine receptor. Description: Displacement of [3H]SCH23390 from human recombinant dopamine D1 receptor expressed in HEK293 cells by microplate scintillation counting. The assay is classed as cell-based. In outline: (§2)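 Human D1 or D5 receptor stably expressed in HEK cells. Ki values in nM are means of two or three experiments, each run in triplicate, ± SEM.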

The target in assay [6] is D(1B) dopamine receptor (Homo sapiens, UniProt P21918). Kind of assay: Displacement of [3H]radioligand from human recombinant dopamine D5 receptor expressed in HEK293 cells by microplate scintillation counting. The assay is classed as cell-based. In outline:
as §2

Assay [7] deals with T3, D(4) dopamine receptor (Homo sapiens, UniProt P21917).
T3 sequence (P21917 whole entry): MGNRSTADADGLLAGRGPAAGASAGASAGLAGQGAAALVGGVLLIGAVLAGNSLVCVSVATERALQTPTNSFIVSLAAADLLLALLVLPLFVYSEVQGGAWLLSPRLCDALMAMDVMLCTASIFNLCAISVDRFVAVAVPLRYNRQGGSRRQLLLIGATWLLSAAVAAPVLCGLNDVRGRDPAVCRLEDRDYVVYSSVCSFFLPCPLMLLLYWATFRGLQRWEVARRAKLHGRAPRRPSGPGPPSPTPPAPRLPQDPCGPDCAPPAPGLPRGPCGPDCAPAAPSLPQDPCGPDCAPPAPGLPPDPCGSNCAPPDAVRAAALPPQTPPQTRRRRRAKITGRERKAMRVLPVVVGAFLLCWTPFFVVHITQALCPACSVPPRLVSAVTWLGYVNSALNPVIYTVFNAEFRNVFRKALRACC
Kind of assay: Displacement of [3H]radioligand from human recombinant dopamine D4.4 receptor expressed in CHO cells by microplate scintillation counting. The assay is classed as cell-based. The gist of the method:
as §1

Assay [8] is described as follows: Selectivity for dopamine D5 receptor over dopamine D1 receptor.

Activity calls are given as the source filed them. The calls are words filed in the database; no cut-off is given here.

The term Ki denotes the dissociation constant of the complex between target and ligand, obtained from inhibition or displacement.

D(1B) dopamine receptor, sequence (P21918 whole entry): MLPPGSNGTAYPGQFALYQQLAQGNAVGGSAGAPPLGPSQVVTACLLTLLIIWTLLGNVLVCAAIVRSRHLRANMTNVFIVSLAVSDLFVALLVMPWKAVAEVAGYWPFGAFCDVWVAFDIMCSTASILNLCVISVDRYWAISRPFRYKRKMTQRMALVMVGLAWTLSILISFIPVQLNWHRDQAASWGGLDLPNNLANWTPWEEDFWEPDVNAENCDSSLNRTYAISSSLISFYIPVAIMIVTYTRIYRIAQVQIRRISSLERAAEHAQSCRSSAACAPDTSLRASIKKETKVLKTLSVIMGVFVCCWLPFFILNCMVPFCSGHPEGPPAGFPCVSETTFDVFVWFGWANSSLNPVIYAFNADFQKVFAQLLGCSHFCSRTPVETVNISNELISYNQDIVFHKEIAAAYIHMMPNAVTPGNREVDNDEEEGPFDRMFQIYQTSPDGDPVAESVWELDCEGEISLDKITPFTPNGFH
D(3) dopamine receptor, sequence (P35462 whole entry): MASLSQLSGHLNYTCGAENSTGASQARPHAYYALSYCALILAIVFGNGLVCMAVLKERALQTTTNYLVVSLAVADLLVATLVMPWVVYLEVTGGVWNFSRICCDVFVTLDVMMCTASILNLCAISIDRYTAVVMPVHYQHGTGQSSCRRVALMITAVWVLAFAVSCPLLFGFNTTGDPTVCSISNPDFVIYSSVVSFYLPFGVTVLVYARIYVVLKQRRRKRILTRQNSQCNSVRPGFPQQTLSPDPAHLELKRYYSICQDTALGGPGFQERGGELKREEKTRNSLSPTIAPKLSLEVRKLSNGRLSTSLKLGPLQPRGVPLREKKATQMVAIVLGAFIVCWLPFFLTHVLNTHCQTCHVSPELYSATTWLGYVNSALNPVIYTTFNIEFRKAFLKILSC

Turning to `CN1CCc2ccccc2Cc2[nH]c3ccccc3c2CC1`, the result in assay [1] and in assay [2] was Active.
In the case of `CN1CCc2ccccc2Cc2c([nH]c3ccccc23)CC1`, the result in assay [1] and in assay [2] was Active. For the same molecule, the inhibition constant Ki in assay [3] amounted to 55.1 nM; in assay [4], 513 nM; in assay [5], 28.5 nM; in assay [6], 10.3 nM; in assay [7], 225 nM.
For the molecule `CN1CCc2ccccc2Cc2c[nH]c3cccc(c23)CC1`, the result in assay [1] and in assay [2] was Active. The Ki in assay [3] is 4 nM; in assay [4], 42.9 nM; in assay [5], 4.2 nM; in assay [6], 2.5 nM; in assay [7] it was 39.1 nM.
In the case of `CN1CCc2ccccc2Cc2c[nH]c3cccc(c23)C1`, the inhibition constant (Ki) in assay [3], in assay [4], in assay [5], in assay [6] and in assay [7] was over 10000 nM throughout.
Regarding `c1ccc2c(c1)CCN1CCc3cccc4[nH]cc(c34)C21` (centres undefined), the result in assay [1] and in assay [2] was Active. For the same molecule, the Ki in assay [3] is 4460 nM; in assay [4] it was over 10000 nM; in assay [5], 1840 nM; in assay [6], 1520 nM; in assay [7], over 10000 nM.
Regarding `CN1Cc2ccccc2[C@@H]2c3cccc4[nH]cc(c34)C[C@H]21`, the Selectivity ratio in assay [8] came out at 10.
Consider `c1ccc2c(c1)CCN1CCc3[nH]c4ccccc4c3C21` (centres undefined), for which the outcome in assay [1] and in assay [2] was Active. The Ki in assay [3] was 1480 nM; in assay [4], over 10000 nM; in assay [5], 2100 nM; in assay [6], over 10000 nM; in assay [7], over 10000 nM.
In the case of `c1ccc2c(c1)CCN1Cc3cccc4[nH]cc(c34)C21` (centres undefined), the outcome in assay [1] and in assay [2] was Active. In addition, the inhibition constant (Ki) in assay [7] is over 10000 nM.

These data come from ChEMBL document CHEMBL1155427, “Dopamine receptor ligands. Part 18: (1) modification of the structural skeleton of indolobenzazecine-type dopamine receptor antagonists” (J Med Chem, 2010).
